Data: ChEMBL document CHEMBL3108778, “Structure-activity relationships of synthetic cordycepin analogues as experimental therapeutics for African trypanosomiasis” (J Med Chem, 2013)
Active and inactive are the calls of the source. The rule behind the calls is not given here.

What was measured:
[1] = tested on: Trypanosoma brucei brucei; assay: Trypanocidal activity against bloodstream stage of Trypanosoma brucei brucei AnTat1.1E after 72 hrs by WST-1 assay in presence of deoxycoformycin; format: functional, organism-based
Method in brief: (§1)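 Bloodstream trypanosomes (6000/well) in log phase were treated in IMDM with 10% FCS for 72 h at 37 °C, 5% CO₂. Compounds were 11-step serial dilutions from DMSO stocks, final DMSO at most 0.25%. Controls were DMSO and 10 μM 3′-deoxyadenosine. Where stated, 1.5 μM deoxycoformycin was co-added. Readout was WST-1 for 2 h, A450. EC50 came from variable-slope nonlinear regression.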

[2] = tested on: Trypanosoma brucei brucei; assay: Trypanocidal activity against bloodstream stage of Trypanosoma brucei brucei AnTat1.1E infected in C57BL6J (B6) mouse assessed as reduction of parasitemia at 4 mg/kg, ip qd administered for 3 days measured after 40 days in presence of deoxycoformycin; format: functional, organism-based; parameters: dose 4 mg/kg
Method in brief: (§2)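 Mice were infected ip with T. b. brucei AnTat1.1E and treated ip once daily starting 2 h later. Where stated, 0.2 mg/kg deoxycoformycin was co-given. Vehicle was PBS with 1.25% final DMSO. Parasitemia and weight were recorded every other day, then twice weekly after 30 days. At least six mice per group.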

[3] = tested on: Trypanosoma brucei brucei; assay: Trypanocidal activity against bloodstream stage of Trypanosoma brucei brucei AnTat1.1E infected in C57BL6J (B6) mouse assessed as reduction of parasitemia at 4 mg/kg, ip qd administered for 10 days measured after 18 days; format: functional, organism-based; parameters: dose 4 mg/kg; method in brief: as §2
[4] = tested on: Trypanosoma brucei brucei; assay: Trypanocidal activity against bloodstream stage of Trypanosoma brucei brucei AnTat1.1E infected in C57BL6J (B6) mouse assessed as reduction of parasitemia at 4 mg/kg, ip qd administered for 10 days measured after 19 to 30 days; format: functional, organism-based; parameters: dose 4 mg/kg; method in brief: as §2
[5] = tested on: Trypanosoma brucei brucei; assay: Trypanocidal activity against bloodstream stage of Trypanosoma brucei brucei AnTat1.1E after 72 hrs by WST-1 assay; format: functional, organism-based; method in brief: as §1
L929 = assay: Cytotoxicity against mouse L929 cells assessed as cell viability after 72 hrs by WST-1 assay; format: cell-based; conditions: L929, 72 h
Method in brief: (§3)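 MOLT4 (10⁴/well) or L929 (5 × 10³/well) cells were kept in RPMI with 10% FCS and exposed to serial dilutions for 72 h at 37 °C, 5% CO₂. Final DMSO was at most 0.25%. Where stated, 1.5 μM deoxycoformycin was co-added. WST-1 was added for 2 h and A450 read. EC50 came from variable-slope nonlinear fits; triplicate cultures.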

[6] = Displacement of [2,8-3H]-adenosine from Trypanosoma brucei AT1/P2 expressed in bloodstream stage of Trypanosoma brucei brucei B48
Method in brief: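 Bloodstream T. b. brucei B48 clone with endogenous TbAT1 deleted and TbAT1 overexpressed. Cells were incubated 20 s with 0.05 μM [2,8-³H]adenosine plus competitor (typically 10 nM–100 μM). Uptake was stopped with ice-cold 1 mM adenosine and centrifugation through oil. Ki came from competition curves, triplicates on at least three occasions.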

Trypanosoma brucei [7] = assay: Trypanocidal activity against Trypanosoma brucei; format: functional, organism-based; method in brief: as §1
MOLT-4 [8] = assay: Cytotoxicity against human MOLT4 cells assessed as cell viability after 72 hrs by WST-1 assay in presence of deoxycoformycin; format: cell-based; conditions: MOLT-4, 72 h; method in brief: as §3
MOLT-4 [9] = assay: Cytotoxicity against human MOLT4 cells assessed as cell viability after 72 hrs by WST-1 assay; format: cell-based; conditions: MOLT-4, 72 h; method in brief: as §3
Trypanosoma brucei [10] = assay: Trypanocidal activity against bloodstream stage of Trypanosoma brucei after 72 hrs by WST-1 assay; format: functional, organism-based; method in brief: as §1
[11] = tested on: Trypanosoma brucei brucei; assay: Trypanocidal activity against bloodstream stage of Trypanosoma brucei brucei AnTat1.1E infected in C57BL6J (B6) mouse assessed as reduction of parasitemia at 2 mg/kg, ip qd measured after 30 days; format: functional, organism-based; parameters: dose 2 mg/kg; method in brief: as §2
Trypanosoma brucei [12] = assay: Trypanocidal activity against bloodstream stage of Trypanosoma brucei after 72 hrs by WST-1 assay in presence of deoxycoformycin; format: functional, organism-based; method in brief: as §1
[13] = tested on: Trypanosoma brucei brucei; assay: Trypanocidal activity against bloodstream stage of Trypanosoma brucei brucei AnTat1.1E after 72 hrs by WST-1 assay in presence of adenosine kinase inhibitor ABT702; format: functional, organism-based
[14] = tested on: Trypanosoma brucei brucei; assay: Trypanocidal activity against bloodstream stage of Trypanosoma brucei brucei AnTat1.1E infected in C57BL6J (B6) mouse assessed as reduction of parasitemia at 2 mg/kg, ip qd administered for 3 days measured after 40 days in presence of deoxycoformycin; format: functional, organism-based; parameters: dose 2 mg/kg; method in brief: as §2
[15] = tested on: Trypanosoma brucei brucei; assay: Trypanocidal activity against bloodstream stage of Trypanosoma brucei brucei AnTat1.1E infected in acute C57BL6J (B6) mouse HAT model assessed as day of parasitemia relapse at 5 mg/kg, po qd administered for 5 days; format: functional
[16] = tested on: Trypanosoma brucei brucei; assay: Trypanocidal activity against bloodstream stage of Trypanosoma brucei brucei AnTat1.1E infected in acute C57BL6J (B6) mouse HAT model assessed as day of parasitemia relapse at 15 mg/kg, po qd administered for 5 days; format: functional
[17] = Apparent initial half life in C57BL/6 mouse at 25 mg/kg, po; format: ADME, organism-based; parameters: dose 25 mg/kg, route oral; conditions: in vivo, read-out: alphat1/2(app) (converted)
[18] = Metabolic stability in human plasma at 10 uM measured over 4 hrs by LC-MS/MS analysis; format: ADME, cell-free; conditions: read-out: Stability
Method in brief: (§4)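 Pooled human plasma (four donors) was spiked with 10 μM final compound. It was dialysed against isotonic phosphate buffer pH 7.4 for 4 h at 37 °C by rapid equilibrium dialysis. A separate sealed plasma sample was held 4 h at 37 °C for stability. Samples were methanol-precipitated and quantified by LC-MS/MS.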

[19] = Apparent permeability across apical to basolateral side in human Caco2 cells assessed as compound recovery at 10 uM by LC-MS/MS analysis; format: ADME, cell-based; conditions: Caco-2, read-out: Papp
Method in brief: (§5)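 Caco-2 monolayers (passage 94–105) were used on day 21 on permeable filters. Transport was run in both directions at pH 7.4 on both sides, 37 °C, 500 rpm stirring. The receiver side was sampled at 15, 30 and 60 min, the donor side at 60 min for mass balance. Mannitol served as integrity marker. LC-MS/MS used a 10–1000 nM external standard curve.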

[20] = Apparent initial half life in C57BL/6 mouse at 25 mg/kg, ip; format: ADME, organism-based; parameters: dose 25 mg/kg, route intraperitoneal; conditions: in vivo, read-out: alphat1/2(app) (converted)
[21] = tested on: Trypanosoma brucei brucei; assay: Trypanocidal activity against bloodstream stage of Trypanosoma brucei brucei AnTat1.1E infected in acute C57BL6J (B6) mouse HAT model assessed as day of parasitemia relapse at 5 mg/kg, po qd administered for 5 days in presence of deoxycoformycin; format: functional
[22] = tested on: Trypanosoma brucei brucei; assay: Trypanocidal activity against bloodstream stage of Trypanosoma brucei brucei AnTat1.1E infected in acute C57BL6J (B6) mouse HAT model assessed as reduction of parasitemia at 30 mg/kg, po qd administered for 6 days measured after 90 days; format: functional, organism-based; parameters: dose 30 mg/kg
[23] = Apparent terminal half life in C57BL/6 mouse at 25 mg/kg, ip; format: ADME, organism-based; parameters: dose 25 mg/kg, route intraperitoneal; conditions: in vivo, read-out: betat1/2(app) (converted)
Liver microsome = assay: Metabolic stability in human liver microsomes at 1 uM by LC-MS/MS analysis; format: ADME
Method in brief: (§6)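 Pooled human or male CD-1 mouse liver microsomes (0.5 mg/mL) were incubated with 1 μM compound in 0.1 M phosphate pH 7.4, started with 1 mM NADPH. Sampling was at 0, 5, 15 and 40 min, quenched with cold acetonitrile containing warfarin internal standard. Analysis was LC-MS/MS on a relative basis; intrinsic clearance by the well-stirred model. Midazolam and dextromethorphan were CYP controls.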

[24] = Cmax in C57BL/6 mouse at 25 mg/kg, ip; format: ADME, organism-based; parameters: dose 25 mg/kg, route intraperitoneal; conditions: in vivo
[25] = Apparent permeability across basolateral to apical side in human Caco2 cells assessed as compound recovery at 10 uM by LC-MS/MS analysis; format: ADME, cell-based; conditions: Caco-2, read-out: Papp; method in brief: as §5
[26] = Apparent permeability across basolateral to apical side in human Caco2 cells at 10 uM by LC-MS/MS analysis; format: ADME, cell-based; conditions: Caco-2; method in brief: as §5
[27] = Cmax in C57BL/6 mouse at 25 mg/kg, po; format: ADME, organism-based; parameters: dose 25 mg/kg, route oral; conditions: in vivo
[28] = Fraction unbound in human plasma at 10 uM after 4 hrs by equilibrium dialysis method; format: ADME, cell-free; method in brief: as §4
[29] = Metabolic stability in CD-1 mouse liver microsomes at 1 uM by LC-MS/MS analysis; format: ADME, Microsome; method in brief: as §6
[30] = Apparent permeability across apical to basolateral side in human Caco2 cells at 10 uM by LC-MS/MS analysis; format: ADME, cell-based; conditions: Caco-2; method in brief: as §5
[31] = Tmax in C57BL/6 mouse at 25 mg/kg, po and ip; format: ADME, organism-based; parameters: dose 25 mg/kg, route oral; conditions: in vivo
[32] = Apparent terminal half life in C57BL/6 mouse at 25 mg/kg, po; format: ADME, organism-based; parameters: dose 25 mg/kg, route oral; conditions: in vivo, read-out: betat1/2(app) (converted)
Caco-2 = assay: Efflux ratio of apparent permeability across basolateral to apical side over apical to basolateral side in human Caco2 cells at 10 uM by LC-MS/MS analysis; conditions: caco-2, 10 µM
[33] = tested on: Trypanosoma brucei brucei; assay: Trypanocidal activity against bloodstream stage of Trypanosoma brucei brucei AnTat1.1E infected in acute C57BL6J (B6) mouse HAT model assessed as day of parasitemia relapse at 1 mg/kg, po bid administered for 5 days; format: functional

CCCCCCCC(=O)Nc1ncnc2c1ncn2[C@@H]1O[C@H](CO)C[C@H]1O
IC50 [1]: 0.001 µM | Activity [2]: Active | Activity [3]: Active | Activity [4]: inactive | IC50 ([5]; read-out: IC50(app)): 0.028 µM | IC50 (L929): 18.6 µM

Nc1ncnc2c1ncn2[C@@H]1O[C@H](CO)[C@H]2O[C@H]21
IC50 ([5]; read-out: IC50): > 100 µM

Nc1nc(F)nc2nc[nH]c12
IC50 ([5]; read-out: IC50): > 100 µM | Ki [6]: 0.9 µM

Nc1nc(F)nc2c1ncn2[C@@H]1O[C@H](CO)[C@@H](O)[C@H]1O
IC50 ([5]; read-out: IC50): > 100 µM | Ki [6]: 2.71 µM

OC[C@H]1O[C@@H](n2cnc3cncnc32)[C@H](O)[C@@H]1O [NEBULARINE]
IC50 ([5]; read-out: IC50): 1.15 µM | IC50 (L929): 2.37 µM

Nc1nc(NCCO)nc2c1ncn2[C@@H]1O[C@H](CO)C[C@H]1O
IC50 ([5]; read-out: IC50): > 50 µM

Nc1[nH]c(Cl)nc2ncnc1-2
Ki [6]: 2.6 µM

Nc1[nH]cnc2ncnc1-2 [ADENINE]
Ki [6]: 0.28 µM

OC[C@@H]1C[C@@H](O)[C@H](n2cnc3cncnc32)O1
IC50 ([5]; read-out: IC50): 8.79 µM | IC50 (L929): > 100 µM

Nc1ncnc2c1ncn2[C@@H]1O[C@H](CO)[C@@H](O)[C@@H]1O [VIDARABINE]
IC50 ([5]; read-out: IC50): > 100 µM

Nc1nc(Cl)nc2c1ncn2[C@@H]1O[C@H](CO)[C@@H](O)[C@H]1O
Ki [6]: 9.65 µM

Nc1ncnc2c1ncn2[C@@H]1O[C@H](CO)C[C@H]1O [CORDYCEPIN]
IC50 (Trypanosoma brucei [7]): 0.032 µM | IC50 (MOLT-4 [8]): 0.1 µM | IC50 (MOLT-4 [9]): ≥ 100 µM | IC50 (Trypanosoma brucei [10]): 0.042 µM | Activity [11]: inactive | IC50 ([5]; read-out: IC50): 0.03 µM | IC50 (L929): 28.7 µM | IC50 (Trypanosoma brucei [12]): 0.0012 µM | Activity [13]: inactive | Activity [14]: Active | Ki [6]: 0.18 µM

Nc1nc(F)nc2c1ncn2[C@@H]1O[C@H](CO)C[C@@H]1O
IC50 ([5]; read-out: IC50): > 100 µM

Nc1nc(F)nc2c1ncn2[C@@H]1O[C@H](CO)C[C@H]1O
Time [15]: 7 days | Time [16]: 7 days | half-life [17]: 54 min | remaining at 4 h, 10 µM [18]: 98% | recovery at 10 µM [19]: 102% | half-life [20]: 36 min | Time [21]: 5 days | Activity [22]: Active | IC50 (MOLT-4 [8]): 2.13 µM | IC50 (MOLT-4 [9]): 2.44 µM | half-life [23]: 366 min | Stability (Liver microsome): Stable | Cmax [24]: 9.17 µM | recovery at 10 µM [25]: 104% | IC50 (Trypanosoma brucei [10]): 0.176 µM | Papp B→A at 10 µM [26]: 1.4 ×10⁻⁶ cm/s | Cmax [27]: 4 µM | IC50 ([5]; read-out: IC50): 0.17 µM | fraction unbound at 4 h, 10 µM [28]: 1 | IC50 (Trypanosoma brucei [12]): 0.17 µM | Stability [29]: Stable | Papp A→B at 10 µM [30]: 3 ×10⁻⁶ cm/s | Tmax [31]: 30 min | Activity [13]: inactive | half-life [32]: 408 min | Ki [6]: 0.96 µM | Ratio (Caco-2): 0.5 | Time [33]: 2 days

Nc1nc(Cl)nc2c1ncn2[C@@H]1O[C@H](CO)C[C@H]1O
IC50 ([5]; read-out: IC50): > 50 µM | Ki [6]: 3.97 µM
